Assay outcomes from PubChem BioAssay.
RBBP9 inhibitor – human RBBP9 inhibitors, primary screen, biochemical, fluorescence polarization, FP-Rh probe, HTS. 220,000 tested, 0.2% active. recombinant RBBP9. Serine hydrolase RBBP9 (Homo sapiens), O75884. inhibition, % at 7.94 µM;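 active = inhibition above the campaign mean of all tested compounds plus 3 SD, cut at about 14% in these data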;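 also: plate controls were DMSO wells with RBBP9 for no effect and wells lacking RBBP9 protein for full effect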
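Test system: recombinant human RBBP9; Timing: 30 min then 45 min, 25 °C; Detection: fluorescence polarization; Control set: RBBP9 with DMSO as uninhibited control, no-protein wells as full inhibition; Compound dosing: one concentration, 7.94 µM nominal, 0.794% DMSO; Probe or stimulus: FP-Rh activity-based probe, 375 nM before mixing.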
L929 necroptosis – inhibitors of zVAD-triggered necroptosis, primary screen, L929 cells; L929 zVAD necroptosis rescue, ATP luminescence, 24 h; with zVAD 60 µM; viability rescue, % at 10 µM; 220,000 tested, 0.38% active; AID 1377, 2008;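 active = activation, scaled between plate controls, above about 75%, limit read from the data; inactive = activation under that limit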;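 also: 0% = zVAD with DMSO and 100% = DMSO alone without zVAD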
Wee1 stabilizer – Wee1 degradation inhibitors, primary screen, cell-based, HeLa, Wee1K328M-luciferase, luminescence; Wee1-like protein kinase (Homo sapiens), P30291; HeLa Luc-Wee1K328M stability; 100% = proteasome inhibitor MG132 effect; reporter increase, % at 5 µM; 220,000 tested, 1.2% active;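 active = activation above the mean of all tested compounds plus 3 SD, set per screening run, cut at about 8.8% in these data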;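 also: cells exposed to compound for 20 h before luminescence read; 0% = DMSO alone and 100% = MG132 at 30 µM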
M18AAP inhibitor – PfM18AAP inhibitors, malaria aminopeptidase, primary screen, biochemical, QFRET, recombinant enzyme; AID 1822, 2009; inhibition, % at 7.35 µM; H-Glu-NHMec fluorogenic cleavage; M18 aspartyl aminopeptidase (Plasmodium falciparum 3D7); 290,000 tested, 1.2% active;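 active = inhibition above the campaign mean inhibition over all tested compounds plus 3 SD, cut at about 28% in these data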;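 also: 0% = plate median of test compound wells and 100% = 2 mM ZnCl2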
TNF death inh – inhibitors of TNF-alpha triggered necroptosis, primary screen, cell-based, Jurkat FADD-/-, single concentration; Jurkat FADD-/- TNF necroptosis rescue, ATP luminescence, 24 h; 0 = TNF only, 100 = no-TNF cells; activation (protection from cell death), % at 10 µM; 220,000 tested, 0.068% active; AID 463075, 2010;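 active = activation, meaning protection from cell death, of at least 50% relative to plate controls; inactive = activation below 50%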;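 also: necroptosis triggered by 40 ng/mL TNF-alpha added together with compound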
p97 inhibitor – inhibitors of human p97 ATPase, primary screen, biochemical; Transitional endoplasmic reticulum ATPase (Homo sapiens), P55072; recombinant p97 ATPase, Kinase-Glo ATP luminescence, 3 h; inhibition, % at 8 µM; 220,000 tested, 0.42% active; in the data active = inhibition above about 15%;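 also: 0% = DMSO vehicle and 100% = wells lacking enzyme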
Numbers without * were called inactive; . = no result given. Rows were chosen to be rich in hits. Some 2.7% of all compounds tested hit in one or more screens of this group.

SMILES	RBBP9 inhibitor	L929 necroptosis	Wee1 stabilizer	M18AAP inhibitor	TNF death inh	p97 inhibitor
O=C(NC(=S)Nc1ccc(CN2CCOCC2)cc1)c1ccco1	-6.0	0.9	10.4*	1.9	1.3	-1.6
CCCOC(=O)c1c(-c2ccc(C)cc2C)csc1NC(=O)C1C2CCC(O2)C1C(=O)O (centres undefined)	0.4	0.0	0.0	29.6*	0.4	-1.3
COC(CNC(=O)[C@H](Cc1ccccc1)N1Cc2ccccc2C1=O)OC	.	.	.	-4.7	.	.
O=C(COc1ccccc1Cl)NCCCNC(=O)c1cnccn1	.	.	.	0.4	.	.
CCc1ccccc1N(C)S(=O)(=O)c1ccc2[nH]cc(C(=O)O)c(=O)c2c1	-8.8	2.8	9.5*	4.2	-0.3	1.3
O=C(COc1c(CO)cc(Br)cc1CO)NC1CCCc2ccccc21 (centres undefined)	-3.4	3.7	0.2	-0.2	1.3	1.4
O=c1cc(-c2ccc(O)cc2)oc2cc(O[C@@H]3O[C@H](CO)[C@@H](O)[C@H](O)[C@H]3O[C@@H]3OC[C@](O)(CO)[C@H]3O)cc(O)c12	0.1	-0.4	-2.9	3.2	2.3	10.4
COC(CNC(=O)c1ccc2c(c1)ncn2-c1ccc(F)cc1F)OC	0.8	12.7	-0.3	-12.2	1.5	1.7
CCCCCCCCCCCC(=O)N1CC(=O)NC(=O)C1	-11.7	0.0	-1.5	-8.1	1.0	-16.9
CCOC(=O)CNC(=S)n1cnc(N)n1	-1.9	-1.0	3.4	56.8*	0.5	-5.1
O=C(Nc1ccccc1C(=O)O)/C(=C/c1ccc(Cl)cc1Cl)NC(=O)c1ccco1	.	.	.	-7.3	.	.
C=CCNC(=O)/C(C#N)=C/c1cc(Br)ccc1OC	5.0	-0.1	10.6*	3.3	-2.8	4.5
COc1ccccc1-n1c(O)c(C=NCc2ccccn2)c2ccccc2c1=O	1.2	1.0	-3.1	2.7	2.8	14.5*
Cc1ccc(C(C)C)c(OCC(=O)N/N=C/C2CCCCC2)c1	-2.7	0.0	9.2*	4.7	-0.3	-6.8
COc1ccc(-c2noc(CCC(=O)NCCc3ccccc3)n2)cc1	.	.	.	4.5	.	.
Clc1ccc(Sc2ccccn2)cc1	.	.	.	0.5	.	.
CCCS(=O)(=O)N1CCC(C(=O)NCCN(CC)c2ccccc2)CC1	-3.9	-0.5	2.6	31.4*	0.6	-0.8
Cc1ccc(C(C)C)c(OCC(=O)NN=C2CCCC2)c1	-6.5	2.2	6.0	-2.6	-0.3	-3.1
Cc1ccc(C(=O)NCC(=O)Nc2ccncc2)s1	.	.	.	2.0	.	.
O=C(CSCc1ccc(Br)cc1)N1CCCC1	-6.5	0.2	-1.1	5.6	4.8	-1.7
O=C(Nc1ccccc1NC(=O)c1csnn1)c1csnn1	-2.3	2.1	-2.9	73.4*	-1.0	2.9
CC(Oc1ccccc1F)C(=O)Nc1ccc2ccccc2c1 (centres undefined)	1.8	-1.3	9.3*	5.9	-0.5	-4.9
COc1ccccc1NC(=O)c1c(N=Cc2c(O)ccc3ccccc23)cnn1C	-1.5	-0.2	9.0*	2.5	-19.9	5.1
CCC(=O)Nc1nnc(-c2ccc(Cl)s2)o1	-2.1	0.3	9.3*	2.8	1.5	4.9
Cc1ccc(N=Nc2c(O)n(CN3CCOCC3)c3ccccc23)cc1	-4.2	85.2*	3.5	0.4	-2.9	-3.0
Cc1ccc(NC(=O)C2CCN(S(=O)(=O)c3c(C)n[nH]c3C)CC2)nc1	-8.2	1.7	10.5*	12.1	4.6	3.5
CC(=O)c1cccc(N(C(=O)c2ccco2)C(C(=O)NC2CCCC2)c2ccccc2F)c1 (centres undefined)	.	.	.	4.0	.	.
Cc1ccc(C(=O)N/C(=C/c2ccco2)C(=O)NCCc2c[nH]c3ccccc23)cc1	-8.1	0.1	-1.7	-3.9	1.2	-0.8
COc1cc(-c2nc(-c3ccc(Br)o3)no2)cc(OC)c1OC	-6.6	3.9	0.1	5.3	0.4	19.0*
